Screening data as filed in PubChem BioAssay.
PostGolgi ctrl: growth inhibition of yeast control strain, primary screen, counter-screen for post-Golgi transport modulator project; efflux-deficient yeast background strain, growth absorbance A615, 16 h; inhibition, % at 10 µM; 98,000 tested, 5% active
PostGolgi yeast: phenotypic screen on post-Golgi transport, primary screen | post-Golgi transport phenotypic cell assay | inhibition, % at 10 µM | 98,000 tested, 0.9% active;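 further: yeast cells grown in 1536-well plates; yeast grown about 18 h at 30C before absorbance read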
Her2 expr inh: inhibitors of Her2 protein expression, primary screen, SKBR-3 cells, AlphaScreen, 66K library | SKBR-3 HER2 protein level, 18-24 h; stronger effect = lower value | HER2 level % of control, % at 10 µM | 65,000 tested, 0.69% active;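 active means HER2 level under 5% of the carrier-only control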;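 further: 100% = DMSO carrier and 0% = 500 nM PU-H71 HSP90 inhibitor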
Target sequence (P04626 whole entry, looked up): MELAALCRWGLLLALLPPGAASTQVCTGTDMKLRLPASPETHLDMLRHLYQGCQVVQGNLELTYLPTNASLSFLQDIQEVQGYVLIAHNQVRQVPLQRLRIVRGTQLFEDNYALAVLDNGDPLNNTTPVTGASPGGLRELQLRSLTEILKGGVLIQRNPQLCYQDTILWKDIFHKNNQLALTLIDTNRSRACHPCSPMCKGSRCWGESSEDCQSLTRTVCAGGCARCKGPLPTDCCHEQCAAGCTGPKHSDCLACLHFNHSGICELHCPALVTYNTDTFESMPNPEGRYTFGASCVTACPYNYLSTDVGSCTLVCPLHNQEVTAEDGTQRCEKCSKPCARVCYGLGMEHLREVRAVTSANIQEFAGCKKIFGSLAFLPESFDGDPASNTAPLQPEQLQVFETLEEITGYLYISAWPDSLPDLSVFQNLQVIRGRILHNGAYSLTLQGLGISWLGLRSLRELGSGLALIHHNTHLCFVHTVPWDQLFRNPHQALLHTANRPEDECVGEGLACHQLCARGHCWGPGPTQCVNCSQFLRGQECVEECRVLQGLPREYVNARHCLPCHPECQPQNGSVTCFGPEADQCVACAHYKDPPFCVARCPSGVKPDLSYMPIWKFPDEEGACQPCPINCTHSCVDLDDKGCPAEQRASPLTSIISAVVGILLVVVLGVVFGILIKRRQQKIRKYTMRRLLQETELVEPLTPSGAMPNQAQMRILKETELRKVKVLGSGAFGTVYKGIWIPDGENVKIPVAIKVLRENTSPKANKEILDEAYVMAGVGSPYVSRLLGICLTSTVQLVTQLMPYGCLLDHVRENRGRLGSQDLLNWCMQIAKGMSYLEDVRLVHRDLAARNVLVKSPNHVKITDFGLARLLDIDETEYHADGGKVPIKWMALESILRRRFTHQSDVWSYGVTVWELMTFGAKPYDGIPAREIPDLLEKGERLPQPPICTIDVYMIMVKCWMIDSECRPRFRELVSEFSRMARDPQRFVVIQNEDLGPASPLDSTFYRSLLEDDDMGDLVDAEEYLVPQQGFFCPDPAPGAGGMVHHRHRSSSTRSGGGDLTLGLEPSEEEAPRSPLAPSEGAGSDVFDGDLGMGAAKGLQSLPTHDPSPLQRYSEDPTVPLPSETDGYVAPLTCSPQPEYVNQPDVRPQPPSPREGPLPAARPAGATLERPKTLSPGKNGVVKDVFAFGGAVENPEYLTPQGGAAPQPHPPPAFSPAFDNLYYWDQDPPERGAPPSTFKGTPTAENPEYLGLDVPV
E coli WT exp: growth inhibitors of wild-type E. coli, primary screen, strain BW25113, expanded library, OD600; growth inhibition, % at 100 µM; AID 710, 2007; 98,000 tested, 0.15% active; OD600 absorbance;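 active means growth inhibition above about 50% at one test dose, limit read from the data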;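 further: growth measured after 20 h incubation at 37 °C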
Ecoli tolC: growth inhibitors of E. coli tolC mutant, primary screen, strain BW25113 ΔtolC::kan, 384-well | AID 573, 2007 | 65,000 tested, 2.2% active | growth inhibition, % at 10 µM (by protocol) | OD615;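 active means growth inhibition at or above a cutoff equal to the mean over every tested compound plus 3 SD, cut at about 60% in these data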;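 further: growth measured after 20 h incubation at 37 °C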
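Test system: E. coli BW25113 ΔtolC::kan bacteria; incubation: 37 °C, 20 h exposure; medium: LB broth supplemented with 50 µg/mL kanamycin; read-out basis: percent growth inhibition; signal: A615 absorbance measurement; compound: 10 µM final, single dose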
Numbers without * were called inactive; · = no result shown. Sampled rows, rich in hits. Any-hit rate of the full collection: about 6.6%. Unless noted, no stated cut-off is given here; in the data, active means inhibition above about 30%; inactive means the rest.

SMILES | PostGolgi ctrl | PostGolgi yeast | Her2 expr inh | E coli WT exp | Ecoli tolC
c1ccc(CNc2ncnc3c2cnn3-c2ccccc2)cc1 | 0 | 3 | 81 | 1 | -3
O=S1(=O)C=C(Oc2ccc(F)cc2)c2ccccc21 | -9 | 5 | 94 | 5 | 1
O=C(Nc1nc2ccccc2s1)C1CCCN1S(=O)(=O)c1ccc(Cl)cc1 (configuration not stated) | 68* | 0 | 99 | -7 | 86*
CC(C)c1nc(SCC(=O)N2CCCc3ccccc32)c2c(=O)n(C)c(=O)n(C)c2n1 | 35* | 10 | · | -6 | ·
CNc1cc(C)nc(-n2nc(C)cc2C)n1 | 12 | 2 | 101 | 7 | -6
CC(CCc1ccccc1)C(=O)NO (configuration not stated) | -2 | -5 | 86 | 10 | -6
Cc1ccc(CN2C(=O)C(C)(C)Oc3ccc(C(=O)N4CCCCC4)cc32)cc1 | 26 | -16 | 74 | -1 | 50
N/C(=N\OC(=O)c1cccc(F)c1)c1ccccc1 | 6 | -2 | · | 5 | ·
Cn1c(=O)c2c(nc(N3CCc4ccccc4C3)n2Cc2ccc(Br)cc2)n(C)c1=O | 27 | -5 | 100 | -3 | 21
c1ccc(COc2ccc(CNn3cnnc3)cc2)cc1 | 19 | -1 | 96 | 9 | -12
O=c1oc2ccccc2c(O)c1CN1CCCCC1 | 30* | 6 | 87 | -1 | 32
Cc1nc2ncnn2c(C)c1Cc1ccc(Cl)cc1F | · | · | 82 | · | -1
CCOC(=O)c1sc(NC(=O)Nc2ccc(Cl)cc2)cc1C | 62* | 3 | · | 22 | ·
COc1ccc(-n2nnnc2S(=O)(=O)CC(=O)N2CCCCC2)cc1 | 7 | 2 | -29* | 10 | 22
CCCn1c(=O)c(C(=O)Nc2nnc(C)s2)c(O)c2ccccc21 | · | · | 106 | · | 80*
C=C1[C@@H](C)C2[C@H](Cc3ccccc3)NC(=O)[C@]23OC(=O)CC[C@H](O)CCC[C@H](C)C/C=C/[C@H]3[C@@H]1O (some centres not stated) | · | · | 105 | · | 14
Cn1c(-c2ccc3c(c2)OCO3)cnc1NC(=O)CCC(=O)NCCc1ccccc1 | 34* | -4 | 79 | -6 | -8
CCn1c(SCC(=O)N2c3ccccc3CCc3ccccc32)nc2c1c(=O)n(C)c(=O)n2C | · | · | -3.2* | · | -4
COc1ccc(-c2nnc(SCc3cc(C)ccc3C)n2N)cc1 | 4 | -3 | · | 4 | ·
CN(C)c1nc(C(N)=O)nc(N2CCOCC2)n1 | 11 | 10 | · | 3 | ·
Cc1ccc(CNC(=O)CCNC(=O)Cn2ccc3ccccc3c2=O)o1 | 6 | -2 | 75 | 9 | -5
Cc1cccc(Nc2ccccc2C(=O)OCC(=O)N2CCOCC2)c1C | 35* | 3 | 102 | -10 | 29
O=c1[nH]c(SCc2ccccc2Cl)nc2c1cnn2-c1ccccc1 | 42* | -13 | 65 | -6 | 11
O=C(CCN1C(=O)COc2ccccc21)NCc1cccs1 | 13 | -5 | 111 | -3 | -11
Nc1c(C(=O)NCc2ccco2)sc2nc(N3CCOCC3)c3c(c12)CCCC3 | 33* | -1 | 98 | -3 | 2
SMILES | PostGolgi ctrl | PostGolgi yeast | Her2 expr inh | E coli WT exp | Ecoli tolC
C/C(CC(=O)Nc1ccc(Cl)c(Cl)c1)=N\NC(N)=S | -4 | -4 | · | 29 | ·
CCOc1ccc2nc(Nc3nc4c(c(=O)[nH]3)CCC4)nc(C)c2c1 | · | · | 100 | · | 5
Cc1cccc(CN2CCCC(C(=O)N3CCc4ccccc4C3)C2)c1 (configuration not stated) | -1 | -1 | · | 3 | ·
COc1ccc(NS(=O)(=O)c2ccc3oc(SC4CCOC4=O)nc3c2)cc1 (configuration not stated) | 4 | 15 | · | 0 | ·
CCOc1ccc(/C=C/[N+](=O)[O-])c2ccccc12 | 81* | 78* | · | 6 | ·
OC(CSc1c(Cl)cccc1Cl)CN1CCN(c2ccc(F)cc2)CC1 (configuration not stated) | 37* | 20 | · | -7 | ·
N#Cc1cc(C#N)c(N2CCN(c3cccc(Cl)n3)CC2)nc1N | 58* | 1 | · | 7 | ·
COc1ccc(NC(=O)c2c(C(F)(F)F)nn(C)c2SCc2ccccc2Cl)cc1 | 23 | 8 | · | -8 | ·
Cc1cccc(CS(=O)(=O)c2nnc([C@H](Cc3ccccc3)NC(=O)OC(C)(C)C)o2)c1 | 30 | 27 | · | 4 | ·
OC(CN(c1ccccc1)c1ccccc1)Cn1cnc2ccccc21 (configuration not stated) | 32* | -1 | 61 | -11 | 23
CCn1c(COc2ccccc2)nnc1SCc1ccc(C#N)cc1 | 7 | 1 | 69 | 5 | 4
N#Cc1c(NC(=O)CSc2n[nH]c(Cc3ccccc3)n2)oc(-c2ccccc2)c1-c1ccccc1 | 15 | 4 | 98 | -13 | 64*
O=C(O)c1ccccc1N/N=C\c1ccnc2ccccc12 | 31* | -10 | · | -9 | ·
O=C(CN1CCOCC1)NCC12CC3CC(CC(C3)C1)C2 | 37* | 1 | 56 | -2 | -2
O=C(NC1CCCCC1)c1nc2c(nnn2Cc2ccccc2Cl)c(=O)[nH]1 | 19 | -2 | 66 | 10 | 76*
CCOC(=O)c1c(NC(=O)CSc2n[nH]c(N)n2)sc(CC)c1C | -5 | 4 | -33* | 3 | 23
Clc1ccc(Sc2cc(Cl)c(-c3ccccc3)nn2)cc1 | 59* | -12 | · | -29 | ·
O=C(O)c1cccc(CN2C(=O)SC(Nc3ccccc3)C2=O)c1 (configuration not stated) | 1 | 4 | 77 | -5 | -13
C=CCn1c(N)c(C(=O)OC(C)(C)C)c2nc3ccccc3nc21 | 10 | 19 | 99 | 2 | 5
O=c1c2c(nc3c(-c4ccc(Cl)cc4)c[nH]n13)CCCC2 | 8 | -9 | 81 | -2 | 100*
COc1ccc(N/C=C(\C#N)c2nc3ccccc3n2C)c(OC)c1 | 49* | 24 | 107 | -9 | 22
O=C(Nc1ccccc1F)c1ccc(-n2cncn2)nc1 | 3 | 3 | · | -2 | ·
CCC(C)NCCCCOc1ccc(C)cc1[N+](=O)[O-] (configuration not stated) | -2 | 5 | · | 5 | ·
O=C(NNC(=S)NC(=O)C12CC3CC(CC(C3)C1)C2)c1ccncc1 | 48* | 42* | · | 5 | ·
Cc1c(NC(=O)C(C)OC(=O)[C@@H](NC(=O)c2ccccc2)C(C)C)c(=O)n(-c2ccccc2)n1C (some centres not stated) | 31* | -4 | · | 0 | ·
Cc1ccc(C(=O)NCC(=O)OCC(=O)c2c(N)n(C)c(=O)n(C)c2=O)s1 | 1 | 6 | 92 | 10 | -2
COC(=O)c1nn(-c2c(C)n(C)n(-c3ccccc3)c2=O)cc1O | 0 | 0 | 122 | 7 | -11
